Compound activity deposited in PubChem by several laboratories.
Cathepsin G inh: inhibitors of human cathepsin G; 62,000 compounds, 0.2% hits; purified enzyme, AMC-tetrapeptide fluorescence, pooled mixtures; AID 581; inhibition, % at 5 µM (by protocol);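 active = inhibition above 20% in each of the two mixture wells holding the compound; inactive = inhibition of 20% or less in either well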
FXIa mix inh: inhibitors of human coagulation factor XIa, pooled mixtures; purified FXIa, fluorogenic substrate; inhibition, % at 5 µM; 62,000 compounds, 0.19% hits;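 also: each value is inhibition by a whole ten-compound pool holding the compound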
FXIIa inh mix: inhibitors of human coagulation factor XIIa, pooled mixtures; P00748; purified FXIIa, fluorogenic substrate; inhibition, % at 5 µM; 62,000 compounds, 0.2% hits
MMP13 inh: blocks human MMP13 activity. AID 570. P45452. MMP-13 fTHP FRET cleavage, Mca fluorescence. inhibition, % at 4 µM. 65,000 compounds, 0.07% hits;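 active = inhibition above the mean of compound-free control plate wells plus 3 SD, cut at about 14% in these data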
C1s block: human complement C1s inhibition; P09871; purified C1s, fluorogenic AMC substrate, pooled mixtures; 62,000 compounds, 0.16% hits; mean inhibition % of two 10-compound mixtures (hits give high values), % at 5 µM (by protocol);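 active = inhibition above 20% in each of the two 10-compound mixture wells holding the compound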
Target sequence (P09871 16-437 limits assumed): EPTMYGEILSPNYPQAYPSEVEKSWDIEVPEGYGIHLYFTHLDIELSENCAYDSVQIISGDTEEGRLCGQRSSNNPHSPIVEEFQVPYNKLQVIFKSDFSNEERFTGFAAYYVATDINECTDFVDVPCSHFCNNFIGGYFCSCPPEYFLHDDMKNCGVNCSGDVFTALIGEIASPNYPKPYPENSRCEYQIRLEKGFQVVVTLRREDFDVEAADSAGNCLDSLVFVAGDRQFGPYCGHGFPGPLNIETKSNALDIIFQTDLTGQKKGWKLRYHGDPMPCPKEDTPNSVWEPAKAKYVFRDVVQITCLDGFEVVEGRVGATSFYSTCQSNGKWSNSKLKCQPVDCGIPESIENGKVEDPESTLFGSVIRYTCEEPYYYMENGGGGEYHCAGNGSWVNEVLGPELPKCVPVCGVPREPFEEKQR
Target sequence (P09871 438-688 limits assumed): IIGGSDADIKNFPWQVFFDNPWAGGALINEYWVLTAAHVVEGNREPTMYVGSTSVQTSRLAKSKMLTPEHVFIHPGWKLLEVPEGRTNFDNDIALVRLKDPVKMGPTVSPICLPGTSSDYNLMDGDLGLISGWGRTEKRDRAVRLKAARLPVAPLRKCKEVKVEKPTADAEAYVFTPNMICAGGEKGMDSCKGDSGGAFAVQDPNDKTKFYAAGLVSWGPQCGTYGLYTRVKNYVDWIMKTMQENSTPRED
AP ELISA ortho: orthogonal test for alternative complement pathway inhibitors; 62,000 compounds, 0.08% hits; Human serum alternative complement pathway, LPS-coated ELISA, C3 deposition; tested in compound mixtures; inhibition, % at 5 µM;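 active = inhibition above 30% in each of the two pooled mixtures holding the compound, so the lower value exceeds 30%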
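Test system: human serum alternative complement pathway, C3 deposition on LPS-coated wells; also added: Plate-bound LPS; doses: 5 µM per compound in ten-compound mixtures; schedule: 1 h at 37 °C; detection: Anti-C3 ELISA, OD 450 nm; evaluation: percent inhibition of C3 deposition onto LPS; repeats: two pool placements per compound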
Of the large screens only hits and unclear results are named; the others gave an inactive call. Compounds with a hit are over-represented: about 0.58% of the library has one in this group of screens. Rule as the data show it, unless noted: active = inhibition above about 20% (passing the limit was not always enough); inactive = the rest.

COCC(C)NC(=O)c1cc(-c2ccccc2OC)on1 (configuration not stated)	none
COc1cccc(N2C(=O)N(c3ccccc3Cl)C3CS(=O)(=O)CC32)c1 (configuration not stated)	C1s block 23
CN(C)S(=O)(=O)Nc1ccc2c(c1)OCO2	FXIa mix inh 24
CCOC(=O)C1CCCN(c2nc3ccccc3nc2C(C#N)C(=O)OCCOC)C1 (configuration not stated)	none (no result: Cathepsin G inh, FXIa mix inh, FXIIa inh mix, C1s block, AP ELISA ortho)
CCc1nn(C(C)C(=O)NC(C)CCc2ccco2)c(=O)c2cc3occc3n12 (configuration not stated)	none
CCOc1ccc2[nH]c3c(N4CCN(c5ccccn5)CC4)ncnc3c2c1	C1s block 69
COc1ccc(Cl)cc1NC(=O)CCN1CCN(c2ccccc2C)CC1	C1s block 67
CCCCCCOc1ccc(C(CC(=O)O)C(N)=O)cc1 (configuration not stated)	MMP13 inh 26
COc1ccccc1-c1cc(C(=O)NCc2ccccc2)no1	Cathepsin G inh 51
COc1ccccc1-c1cc(C(=O)NCc2ccc(F)cc2)no1	none (no result: Cathepsin G inh)
O=C(C1CCC(CNS(=O)(=O)c2cccc3cccnc23)CC1)N1CCCC1 (configuration not stated)	FXIIa inh mix 22
COc1ccc(CNC(=O)c2noc3c2CCCC3)cc1	none
COc1ccc(C2=Nn3c(nnc3-c3ccccc3)SC2)cc1OC	none
Clc1cccc(CSc2nnc(-c3cccnc3)n2Cc2ccco2)c1	AP ELISA ortho 37
COc1ccc2c(c1)CCc1c(C(=O)NCCN3CCOCC3)noc1-2	Cathepsin G inh 58
O=S(=O)(Nc1ncnc2c1oc1ccccc12)c1ccc(Cl)s1	none
O=C(Nc1ccncc1)C1(c2ccccc2)CCCC1	AP ELISA ortho 39
O=C(N1CCN=C1SCc1cccnc1)C12CC3CC(CC(C3)C1)C2	none
COc1ccc(CCNC(=O)c2cc(-c3ccccc3)on2)cc1OC	FXIIa inh mix 47
Cc1ccc(-c2nn3c(C)nnc3s2)cc1NC(=O)c1ccc(OC(C)C)cc1	FXIa mix inh 22
CCN1C(=S)SC(=O)C1=C1C=C(C)N(CCOC)C(C)=C1	MMP13 inh 27
COCC(C)NC(=O)c1noc2c1CCc1cc(OC)ccc1-2 (configuration not stated)	Cathepsin G inh 39
Cn1c(=O)oc2cc(S(=O)(=O)Nc3ccc4c(c3)OCO4)ccc21	FXIIa inh mix 45
CC1Cc2cc(C3(O)C(=O)c4ccccc4C3=O)ccc2N1 (configuration not stated)	none
COc1ccc(-c2nnc3n2N=C(c2ccccc2)CS3)cc1OC	FXIIa inh mix 32
COc1ccc2c(c1)CCc1c(C(=O)NC3CCCCC3)noc1-2	Cathepsin G inh 74
COCCNC(=O)c1noc2c1CCc1cc(OC)ccc1-2	Cathepsin G inh 50
O=C(CN(C(=O)c1ccc2c(c1)OCCO2)c1ccccc1)NCC1CCCO1 (configuration not stated)	none
CCSc1nnc(NC(=O)CSc2nc3c(c(=O)n2CCOC)SC(C)C3)s1 (configuration not stated)	none
Clc1ccc2oc(-c3ccccn3)nc2c1	AP ELISA ortho 38
COc1ccccc1-c1cc(C(=O)NCc2ccc(Cl)cc2)no1	Cathepsin G inh 46
Cc1cc(C)cc(N2CCCn3c2nc2c3c(=O)n(CCN3CCOCC3)c(=O)n2C)c1	FXIa mix inh 23
CCCCCCOc1ccc(C(=O)n2cnc(N)n2)cc1	none (no result: Cathepsin G inh, FXIa mix inh, FXIIa inh mix, C1s block, AP ELISA ortho)
CCOC(=O)N1CC=C2C(C#N)=C(N)C(C#N)(C#N)[C@H](c3ccc(OC(C)C)c(OCC)c3)[C@H]2C1	none
COC(=O)CSc1nnc(CNC(=O)Cc2ccccc2)n1C	FXIa mix inh 26
O=C(Cc1cccs1)Nc1ccc(NC(=O)c2ccco2)cc1	none
O=C(NCc1ccco1)C(Cc1ccccc1)N1C(=O)c2ccccc2C1=O (configuration not stated)	FXIa mix inh 26
O=C(O)CCC(NS(=O)(=O)c1ccc(-c2ccccc2)cc1)C(=O)O (configuration not stated)	MMP13 inh 50
Cc1cc(CCN2CCC(=O)NC2=O)ccc1OC(C)C	none
CCn1c(SC)nnc1-c1sc2cc(Cl)ccc2c1Cl	FXIIa inh mix 42
CC(=O)Nc1cc(OC(=O)c2ccco2)cc(OC(=O)c2ccco2)c1	FXIa mix inh 25 (no result: MMP13 inh)
CCOC(=O)N1CC=C2C(C#N)=C(N)C(C#N)(C#N)[C@H](c3ccccc3OCC)[C@H]2C1	C1s block 64
COc1ccccc1CNC(=O)CN(C)CC(=O)Nc1cccc(F)c1	none
COc1cccc(-c2cc(C(=O)NCCN3CCOCC3)no2)c1	none
CCOC(=O)C1CCCN(c2nc3ccccc3nc2C(C#N)C(=O)OCC)C1 (configuration not stated)	MMP13 inh 14
COc1cccc(C2NC(=O)NC(C)=C2C(=O)Nc2cccc(C)c2C)c1 (configuration not stated)	FXIIa inh mix 21
CN1C(=O)/C(=C2/C=Cc3ccccc3N2CCCS(=O)(=O)O)SC1=S	MMP13 inh 18
COc1ccc2c(c1)CCc1c(C(=O)NCc3ccco3)noc1-2	Cathepsin G inh 56
CCOC(=O)N1CCC(N2C(=O)c3ccccc3C2Nc2cc(C(=O)OC)cc(C(=O)OC)c2)CC1 (configuration not stated)	none
C=CCN=C(NC#N)SCC(=O)c1cccc(OC)c1	none
O=C(NCc1ccco1)c1noc2c1CCCCC2	none
O=C(O)CCC(NS(=O)(=O)c1ccc(N2CCCC2=O)cc1)C(=O)O (configuration not stated)	none
CCOC(=O)CSc1nnc(CNC(=O)Cc2ccccc2)n1C	none
O=C(NC1CCCCC1)c1noc2c1CCCCC2	none
N#Cc1nc(-c2ccc(OCc3ccccc3)cc2)oc1NCc1cccnc1	none
CCN1C(=S)SC(=O)C1=C1C=C(C)N(CCO)C(C)=C1	none
CCCCn1c(SCC(N)=O)nnc1-c1ccco1	none
Cn1c(=O)c2cc(S(=O)(=O)Nc3ccc4c(c3)OCO4)ccc2n(C)c1=O	none
COc1ccc2c(c1)CCc1c(C(=O)NCCCn3ccnc3)noc1-2	Cathepsin G inh 36
COc1ccc(C(=O)n2nc(-c3ccccc3)nc2N)cc1OC	Cathepsin G inh 44
C=CCN1C(=O)/C(=C2/Sc3ccccc3N2CCCS(=O)(=O)O)SC1=S	MMP13 inh 16
CN(C)c1oc(-c2ccc(OCc3ccccc3)cc2)nc1C#N	FXIa mix inh 23
CSc1nnc(-c2sc3cc(Cl)ccc3c2Cl)n1C	none
COc1ccc(C(=O)Nc2cc(-c3nn4c(C)nnc4s3)ccc2C)cc1	none
Nc1ccc2oc(-c3ccccn3)nc2c1	none
O=C(NCc1ccco1)C1CC(=O)N(c2ccc(O)cc2)C1 (configuration not stated)	none
